The source of these data is paper PMC11966289 (ACS Omega, 2025).

Data set [1] is described as follows: In vitro cytotoxicity, Neutral Red assay. The class given is cell-based. Particulars: African green monkey, Vero cells.
Another data set relates to P. berghei. Kind of data set: In vivo antiplasmodial evaluation in the P. berghei-mouse malaria model. Also noted: species or system P. berghei (Swiss Webster Hsd:ND4 mice). Conditions: for % Parasitemia suppression day 5 / % Parasitemia suppression day 7 / MST (mean survival time) / cure (mice without parasitemia until day 28) / survival (animals survived on day 28/total): oral gavage, mice; for parasitemia suppression: day not given.

In data set [2] the test system is P. falciparum (D6 strain). Put plainly: In vitro antiplasmodial activity. The data set is classed as cell-based. Particulars: Plasmodium falciparum, D6, 72 h, read-out: P. falciparum (D6 strain) IC50.
For data set [3], the system named is P. falciparum (W2 strain). Put plainly: In vitro antiplasmodial activity. Particulars: Plasmodium falciparum, W2, 72 h, read-out: P. falciparum (W2 strain) IC50. The data set is classed as cell-based. The gist of the method:
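Infected erythrocytes (2% hematocrit, 2% parasitemia) in RPMI 1640 with 60 μg/mL amikacin and 10% human serum, exposed to serially diluted test compound under 90% N2/5% CO2/5% O2 at 37 °C for 72 h. Parasite LDH measured with Malstat reagent (30 min, room temperature), then NBT/PES (1 h, dark), stopped with 5% acetic acid, absorbance 650 nm. Triplicates; chloroquine/artemisinin and DMSO controls; IC50 from dose–response.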

Regarding `Cc1cc(N2CCN(CCCNc3ccnc4cc(Cl)ccc34)CC2)nc(N2CCCC2)n1` [Compound 7i, 7-Chloro-N-(3-(4-(6-methyl-2-(pyrrolidin-1-yl)pyrimidin-4-yl)piperazin-1-yl)propyl) quinolin-4-amine], in data set [1], the IC50 at 48 h is over 4.76 µg/mL. Moreover, the “% Parasitemia suppression day 5” value with P. berghei (11.1 mg/kg × 3 days), with P. berghei (33.3 mg/kg × 3 days) and in the data set on P. berghei (100 mg/kg × 3 days) was 100.00% throughout. The “% Parasitemia suppression day 7” value with P. berghei (11.1 mg/kg × 3 days), with P. berghei (33.3 mg/kg × 3 days) and in the data set on P. berghei (100 mg/kg × 3 days) was 100.00% in each case. Besides, the “MST (mean survival time)” value amounted to 27 days in the data set on P. berghei (11.1 mg/kg × 3 days), 28 days with P. berghei (33.3 mg/kg × 3 days) and 22.8 days with P. berghei (100 mg/kg × 3 days). Also, the “cure (mice without parasitemia until day 28)” value was 3/5 in the data set with P. berghei (11.1 mg/kg × 3 days) and 5/5 with P. berghei (33.3 mg/kg × 3 days). The entries for the “survival (animals survived on day 28/total)” value in the data set on P. berghei (11.1 mg/kg × 3 days), with P. berghei (33.3 mg/kg × 3 days) and with P. berghei (100 mg/kg × 3 days) were 4/5, 5/5 and 5/5, respectively. Further, the parasitemia suppression amounted to 100% in the data set with P. berghei (33.33 mg/kg dose, oral gavage once daily days 0, 1, 2); 100% in the data set on P. berghei (at all doses (11.1, 33.3, and 100.0 mg/kg)). Also, the values for the IC50 in data set [2] and in data set [3] were 12 nM and 19 nM, respectively.

As usually defined, the IC50 is the concentration that inhibits the measured activity by half.
